Data: ChEMBL document CHEMBL1938298, “Synthesis and characterization of [¹²⁵I]2-iodo N-[(S)-{(S)-1-methylpiperidin-2-yl}(phenyl)methyl]3-trifluoromethyl-benzamide as novel imaging probe for glycine transporter 1” (Bioorg Med Chem, 2011)
Calls of active or inactive are those of the source. The calls are words filed in the database; no cut-off is given here.

What was measured:
[1] = tested on: Lung; assay: Drug uptake in ddY mouse lung at 11.1 kBq, iv after 15 min by gamma counting; format: ADME, organism-based; settings: in vivo
Procedure, shortened: (§1)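 Male ddY mice (6 weeks, 30–35 g) were given about 11.1 kBq of [125I]tracer in 0.1 mL i.v. via the tail vein. At each time point the animals were killed and organs dissected, weighed and gamma-counted. Uptake is expressed as % injected dose per gram of tissue, mean ± SD, n = 5–6.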

[2] = tested on: Mus musculus; assay: In vivo binding affinity to GlyT1 in ddY mouse brain midbrain at 33.3 kBq, iv after 60 mins in presence of N-Me-SSR504734 2 mg/kg, iv administered 15 mins prior to compound administration relative to control; format: functional
[3] = tested on: Spleen; assay: Drug uptake in ddY mouse spleen at 11.1 kBq, iv after 30 min by gamma counting; format: ADME, organism-based; settings: in vivo, 0.5 h; procedure, shortened: as §1
[4] = tested on: Brain; assay: Drug uptake in ddY mouse brain at 11.1 kBq, iv after 15 min by gamma counting; format: ADME, organism-based; settings: in vivo
Procedure, shortened: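 Male ddY mice (6 weeks, 30–35 g) received about 11.1 kBq [125I]tracer in 0.1 mL i.v. via tail vein. Killed at set times, organs dissected and weighed, radioactivity gamma counted. Reported as % injected dose/g tissue, mean ± SD, n = 5–6.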

[5] = biological target: T1, Sodium- and chloride-dependent glycine transporter 1 (Rattus norvegicus, UniProt P28572); assay: Binding affinity to GlyT1 in rat cortical brain homogenate after 60 mins by gamma counting; format: tissue-based
T1 sequence (P28572 whole entry): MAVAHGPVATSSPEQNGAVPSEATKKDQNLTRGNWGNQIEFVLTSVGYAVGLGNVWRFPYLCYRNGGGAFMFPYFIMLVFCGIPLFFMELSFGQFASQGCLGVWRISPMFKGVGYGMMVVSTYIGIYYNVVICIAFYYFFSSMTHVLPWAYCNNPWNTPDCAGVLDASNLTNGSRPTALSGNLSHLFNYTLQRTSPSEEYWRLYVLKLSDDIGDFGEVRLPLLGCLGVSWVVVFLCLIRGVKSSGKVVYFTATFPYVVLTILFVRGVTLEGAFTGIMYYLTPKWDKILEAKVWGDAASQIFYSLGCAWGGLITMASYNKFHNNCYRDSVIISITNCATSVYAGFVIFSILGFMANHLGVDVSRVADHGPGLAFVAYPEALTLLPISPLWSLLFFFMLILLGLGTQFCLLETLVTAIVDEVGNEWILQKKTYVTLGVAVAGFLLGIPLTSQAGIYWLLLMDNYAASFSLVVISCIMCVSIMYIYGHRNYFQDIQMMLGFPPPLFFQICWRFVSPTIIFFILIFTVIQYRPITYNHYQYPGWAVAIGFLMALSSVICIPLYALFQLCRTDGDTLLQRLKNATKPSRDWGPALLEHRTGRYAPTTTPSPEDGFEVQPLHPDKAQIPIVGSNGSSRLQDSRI
Procedure, shortened: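 Saturation binding on washed rat cortical membranes (25 µg protein) with [125I]tracer 0.1–20 nM in TB1 buffer (120 mM NaCl, 2 mM KCl, 1 mM CaCl2, 1 mM MgCl2, 10 mM HEPES, pH 7.5), 60 min at room temperature. Nonspecific binding defined with 10 µM unlabeled ligand. GF/B filtration with ice-cold buffer washes, gamma counting; Kd and Bmax from saturation analysis.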

[6] = tested on: Mus musculus; assay: In vivo binding affinity to GlyT1 in ddY mouse brain thalamus at 33.3 kBq, iv after 30 mins in presence of nonradioactive compound 2 mg/kg, iv administered 15 mins prior to compound administration relative to control; format: functional
[7] = tested on: Kidney; assay: Drug uptake in ddY mouse kidney at 11.1 kBq, iv after 30 min by gamma counting; format: ADME, organism-based; settings: in vivo, 0.5 h; procedure, shortened: as §1
[8] = tested on: Mus musculus; assay: In vivo binding affinity to GlyT1 in ddY mouse brain midbrain at 33.3 kBq, iv after 60 mins in presence of nonradioactive compound 2 mg/kg, iv administered 15 mins prior to compound administration relative to control; format: functional
[9] = biological target: T2, Sodium- and chloride-dependent glycine transporter 1 (Rattus norvegicus) (UniProt P28572); assay: Binding affinity to GlyT1 in rat brain cerebellum at 0.03 to 0.04 nM preincubated for 20 mins in binding buffer before compound addition measured after 30 mins by autoradiography in presence of 0.01 mM GlyT1 inhibitor ALX5407 relative to control; format: tissue-based; settings: tested as the 125I-labelled form
T2 sequence (whole entry): T1 sequence (P28572 whole entry)
Procedure, shortened: (§2)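 Rat brain sagittal sections (20 µm) preincubated 20 min at 25 °C in Tris-HCl buffer pH 7.5 (NaCl, KCl, MgCl2, CaCl2), then 30 min at 25 °C with [125I] tracer (100 kBq, 0.03–0.04 nM) plus competitor (10 µM; glycine 1 or 10 mM). Cold washes, imaging plate 3 days, ROI PSL minus background per mm². % control from ≥triplicate slices, three rats.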

[10] = biological target: T2, Sodium- and chloride-dependent glycine transporter 1 (Rattus norvegicus); assay: Binding affinity to GlyT1 in rat brain medullary region at 0.03 to 0.04 nM preincubated for 20 mins in binding buffer before compound addition measured after 30 mins by autoradiography in presence of 0.01 mM GlyT2 inhibitor ORG25543 relative to control; format: tissue-based; settings: tested as the 125I-labelled form; procedure, shortened: as §2
[11] = biological target: T2, Sodium- and chloride-dependent glycine transporter 1 (Rattus norvegicus); assay: Binding affinity to GlyT1 in rat brain thalamus at 0.03 to 0.04 nM preincubated for 20 mins in binding buffer before compound addition measured after 30 mins by autoradiography in presence of 1 mM GlyT1 substrate glycine relative to control; format: tissue-based; settings: tested as the 125I-labelled form
[12] = biological target: T2, Sodium- and chloride-dependent glycine transporter 1 (Rattus norvegicus); assay: Binding affinity to GlyT1 in rat brain cerebral cortex at 0.03 to 0.04 nM preincubated for 20 mins in binding buffer before compound addition measured after 30 mins by autoradiography in presence of 1 mM GlyT1 substrate glycine relative to control; format: tissue-based; settings: tested as the 125I-labelled form; procedure, shortened: as §2
[13] = tested on: Mus musculus; assay: In vivo binding affinity to GlyT1 in ddY mouse brain cortex at 33.3 kBq, iv after 30 mins in presence of SSR504734 2 mg/kg, iv administered 15 mins prior to compound administration relative to control; format: functional, organism-based; parameters: dose 2 mg/kg; settings: tested as the 125I-labelled form
Procedure, shortened: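 Blocking study in male ddY mice (6 weeks, 30–35 g). The blocker (2 mg/kg in 30% DMSO/saline) was injected i.v. 15 min before about 33.3 kBq [125I]tracer i.v.; mice were killed at 30 or 60 min. Brains were divided into cortex, corpus callosum, hippocampus, thalamus, midbrain, medulla and cerebellum, weighed and gamma-counted as % dose/g. Values are mean ± SD, n = 5–6, compared to control by Kruskal–Wallis with Dunn's post-test.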

[14] = biological target: T2, Sodium- and chloride-dependent glycine transporter 1 (Rattus norvegicus); assay: Binding affinity to GlyT1 in rat brain corpus callosum at 0.03 to 0.04 nM preincubated for 20 mins in binding buffer before compound addition measured after 30 mins by autoradiography in presence of 0.01 mM GlyT1 inhibitor ALX5407 relative to control; format: tissue-based; settings: tested as the 125I-labelled form; procedure, shortened: as §2
[15] = biological target: T2, Sodium- and chloride-dependent glycine transporter 1 (Rattus norvegicus); assay: Binding affinity to GlyT1 in rat brain medullary region at 0.03 to 0.04 nM preincubated for 20 mins in binding buffer before compound addition measured after 30 mins by autoradiography in presence of GlyT1 inhibitor N-Me-SSR504734 relative to control; format: tissue-based; settings: tested as the 125I-labelled form; procedure, shortened: as §2
[16] = tested on: Mus musculus; assay: In vivo binding affinity to GlyT1 in ddY mouse brain midbrain at 33.3 kBq, iv after 30 mins in presence of SSR504734 2 mg/kg, iv administered 15 mins prior to compound administration relative to control; format: functional, organism-based; parameters: dose 2 mg/kg; settings: tested as the 125I-labelled form

Row | Drug uptake [1] [% ID/g] | Drug uptake [3] [% ID/g] | Drug uptake [4] [% ID/g] | Kd [5] [nM] | Drug uptake [7] [% ID/g] | Activity [9] [%] | Activity [10] [%] | Activity [11] [%] | Activity [12] [%] | Activity [14] [%] | Activity [15] [%] | Compound | Activity [2] [%] | Activity [6] [%] | Activity [8] [%] | Activity [13] | Activity [16]
1 | 15.24 | 7.68 | 1.68 | 1.58 | 10.22 |  |  |  |  |  |  | CN1CCCC[C@H]1[C@@H](NC(=O)c1cccc(C(F)(F)F)c1[125I])c1ccccc1 | 48 | 45 | 51 |  | 
2 |  |  |  |  |  | 43.1 | 91.4 | 108 | 89.6 | 27.8 | 20.6 | CN1CCCC[C@H]1[C@@H](NC(=O)c1cccc(C(F)(F)F)c1I)c1ccccc1 |  |  |  | inactive | inactive
